{"source": "ChEMBL document CHEMBL1649157", "about": "“Intracellular activity of antibiotics against Staphylococcus aureus in a mouse peritonitis model” (Antimicrob Agents Chemother, 2009)", "key": {"Staphylococcus aureus [1]": {"test_system": "Staphylococcus aureus", "experiment": "Bactericidal activity against Staphylococcus aureus E19977 assessed as log reduction in cfu at 2 mg/liter after 24 hrs by time-kill study", "format": "functional, organism-based", "procedure,_shortened": "(§1)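 In vitro kinetic model simulating antibiotic elimination without inoculum change. Exponential-phase E19977 was added at a final 10^6.3 CFU/ml. Starting drug concentration matched the human free peak, with the human half-life simulated. Samples were plated on 5% blood agar at 0, 2, 4, 6, 8, 12 and 24 h, with growth controls in each run. Results are shown as mean and range, n = 2.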"}, "Staphylococcus aureus [2]": {"test_system": "Staphylococcus aureus", "experiment": "Bactericidal activity against Staphylococcus aureus E19977 assessed as log reduction in cfu at 0.5 mg/liter after 24 hrs by time-kill study", "format": "functional, organism-based", "procedure,_shortened": "as §1"}, "Staphylococcus aureus [3]": {"test_system": "Staphylococcus aureus", "experiment": "Bactericidal activity against Staphylococcus aureus E19977 assessed as log reduction in cfu at 20 mg/liter after 24 hrs by time-kill study", "format": "functional, organism-based", "procedure,_shortened": "as §1"}, "Staphylococcus aureus [4]": {"test_system": "Staphylococcus aureus", "experiment": "Bactericidal activity against Staphylococcus aureus E19977 assessed as log reduction in cfu at 1.5 mg/liter after 24 hrs by time-kill study", "format": "functional, organism-based", "procedure,_shortened": "as §1"}, "Serum [5]": {"test_system": "Serum", "experiment": "Protein binding in human serum at 1000 mg, po", "format": "ADME, organism-based", "conditions": "in vivo"}, "Staphylococcus aureus [6]": {"test_system": "Staphylococcus aureus", "experiment": "Antibacterial activity against Staphylococcus aureus E19977 by Etest", "format": "functional"}, "Staphylococcus aureus [7]": {"test_system": "Staphylococcus aureus", "experiment": "Antibacterial activity against Staphylococcus aureus E19977 infected in NMRI mouse assessed as log reduction in intracellular bacterial cfu in peritoneum at 1 mg/kg, sc administered 2 hrs after infection measured after 4 hrs", "format": "functional, organism-based", "design": "dose 1 mg/kg", "procedure,_shortened": "(§2)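 Female NMRI mice (25–30 g) were infected i.p. with 0.5 ml of 10^7.7 CFU/ml in 5% mucin. […] Pooled washes were split into total, extracellular and intracellular fractions by 300 × g spin, lysostaphin, HBSS washes and water lysis. Counts were compared with untreated mice.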"}, "Staphylococcus aureus [8]": {"test_system": "Staphylococcus aureus", "experiment": "Antibacterial activity against Staphylococcus aureus E19977 infected in NMRI mouse assessed as log reduction in bacterial cfu in peritoneum at 1 mg/kg, sc administered 2 hrs after infection measured after 4 hrs", "format": "functional, organism-based", "design": "dose 1 mg/kg", "procedure,_shortened": "as §2"}, "[9]": {"experiment": "Cmax in human at 1000 mg, po", "format": "ADME, organism-based", "design": "dose 1000 mg, route oral", "conditions": "in vivo"}, "[10]": {"experiment": "Half life in human at 1000 mg, po", "format": "ADME, organism-based", "conditions": "in vivo"}, "Staphylococcus aureus [11]": {"test_system": "Staphylococcus aureus", "experiment": "Antibacterial activity against Staphylococcus aureus E19977 infected in NMRI mouse assessed as log reduction in extracellular bacterial cfu in peritoneum at 1 mg/kg, sc administered 2 hrs after infection measured after 4 hrs", "format": "functional, organism-based", "design": "dose 1 mg/kg", "procedure,_shortened": "as §2"}, "Staphylococcus aureus [12]": {"test_system": "Staphylococcus aureus", "experiment": "Bacteriostatic activity against Staphylococcus aureus E19977 assessed as log reduction in cfu at 0.5 mg/liter upto 8 hrs by time-kill study", "format": "functional, organism-based"}, "Staphylococcus aureus [13]": {"test_system": "Staphylococcus aureus", "experiment": "Bactericidal activity against Staphylococcus aureus E19977 assessed as log reduction in cfu at 9 mg/liter after 24 hrs by time-kill study", "format": "functional, organism-based", "procedure,_shortened": "as §1"}, "Staphylococcus aureus [14]": {"test_system": "Staphylococcus aureus", "experiment": "Antibacterial activity against Staphylococcus aureus E19977 infected in NMRI mouse assessed as log reduction in bacterial cfu in peritoneum at 200 mg/kg, sc administered 2 hrs after infection measured after 4 hrs", "format": "functional, organism-based", "design": "dose 200 mg/kg", "procedure,_shortened": "(§3)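 Dose–response in i.p.-infected NMRI mice (mucin adjuvant). Single doses of 200, 60, 30, 20 or 10 mg/kg were given 2 h after inoculation, with 4–16 mice per group. Peritoneal wash was sampled 4 h later and split by lysostaphin/centrifugation into total, extra- and intracellular counts, then expressed as Δlog10 CFU/ml against log dose. Vehicle controls were plotted as 0.3 mg/kg. Hill fit (variable slope); static dose interpolated.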"}, "Staphylococcus aureus [15]": {"test_system": "Staphylococcus aureus", "experiment": "Bactericidal activity against Staphylococcus aureus E19977 assessed as log reduction in cfu at 1.5 mg/liter upto 24 hrs by time-kill study", "format": "functional", "procedure,_shortened": "(§4)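 Clinical bacteremia isolate (penicillin-resistant, methicillin-susceptible). Exponential-phase bacteria were placed in an in vitro kinetic model that simulates drug elimination without changing the inoculum. The starting drug level matched the human free peak serum concentration after a single dose, with simulated human elimination half-life. Samples were taken at 0, 2, 4, 6, 8, 12 and 24 h, with growth controls in each run.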"}, "Serum [16]": {"test_system": "Serum", "experiment": "Protein binding in human serum at 1000 mg, im", "format": "ADME, cell-free"}, "Staphylococcus aureus [17]": {"test_system": "Staphylococcus aureus", "experiment": "Bactericidal activity against Staphylococcus aureus E19977 assessed as log reduction in cfu at 2 mg/liter after 12 hrs by time-kill study", "format": "functional", "procedure,_shortened": "as §4"}, "Staphylococcus aureus [18]": {"test_system": "Staphylococcus aureus", "experiment": "Antibacterial activity against Staphylococcus aureus E19977 infected in NMRI mouse assessed as log reduction in intracellular bacterial cfu in peritoneum at 200 mg/kg, sc administered 2 hrs after infection measured after 4 hrs", "format": "functional, organism-based", "design": "dose 200 mg/kg", "procedure,_shortened": "as §3"}, "Staphylococcus aureus [19]": {"test_system": "Staphylococcus aureus", "experiment": "Bactericidal activity against Staphylococcus aureus E19977 assessed as log reduction in cfu at 2 mg/liter upto 24 hrs by time-kill study", "format": "functional", "procedure,_shortened": "as §4"}, "[20]": {"experiment": "Cmax in human at 1000 mg, im", "format": "ADME, organism-based", "design": "dose 1000 mg, route […]", "conditions": "in vivo"}, "Staphylococcus aureus [21]": {"test_system": "Staphylococcus aureus", "experiment": "Bactericidal activity against Staphylococcus aureus E19977 assessed as log reduction in cfu at 20 mg/liter upto 24 hrs by time-kill study", "format": "functional", "procedure,_shortened": "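In vitro kinetic model: exponential-phase bacteria at a final 10^6.3 CFU/ml were exposed to a starting concentration set to the human free peak level. Elimination followed the simulated human half-life. Samples were taken at 0, 2, 4, 6, 8, 12 and 24 h and counted on 5% blood agar (detection limit 25 CFU/ml). Growth controls were included; n = 2.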"}, "[22]": {"experiment": "Half life in human at 1000 mg, im", "format": "ADME, organism-based", "conditions": "in vivo"}, "Staphylococcus aureus [23]": {"test_system": "Staphylococcus aureus", "experiment": "Antibacterial activity against Staphylococcus aureus E19977 infected in NMRI mouse assessed as log reduction in extracellular bacterial cfu in peritoneum at 200 mg/kg, sc administered 2 hrs after infection measured after 4 hrs", "format": "functional, organism-based", "design": "dose 200 mg/kg", "procedure,_shortened": "as §3"}}, "note": "Activity calls are given as the source filed them. The calls are words filed in the database; no cut-off is given here.", "data": [{"smiles": "CC[C@H]1OC(=O)[C@H](C)[C@@H](O[C@H]2C[C@@](C)(OC)[C@@H](O)[C@H](C)O2)[C@H](C)[C@@H](O[C@@H]2O[C@H](C)C[C@H](N(C)C)[C@H]2O)[C@](C)(O)C[C@@H](C)CN(C)[C@H](C)[C@@H](O)[C@]1(C)O", "note": "[AZITHROMYCIN]", "values": [{"measurement": "Activity", "setting": "Staphylococcus aureus [1]", "value": "inactive"}, {"measurement": "Activity", "setting": "Staphylococcus aureus [2]", "value": "inactive"}, {"measurement": "Activity", "setting": "Staphylococcus aureus [3]", "value": "inactive"}, {"measurement": "Activity", "setting": "Staphylococcus aureus [4]", "value": "inactive"}, {"measurement": "Activity", "setting": "Serum [5]", "value": 50, "unit": "%"}, {"measurement": "MIC", "setting": "Staphylococcus aureus [6]", "value": 0.5, "unit": "mg/L"}, {"measurement": "Activity", "setting": "Staphylococcus aureus [7]", "value": "inactive"}, {"measurement": "Activity", "setting": "Staphylococcus aureus [8]", "value": "inactive"}, {"measurement": "Cmax", "setting": "[9]", "value": 1, "unit": "µg/mL"}, {"measurement": "half-life", "setting": "[10]", "value": 10, "unit": "h"}, {"measurement": "Activity", "setting": "Staphylococcus aureus [11]", "value": "inactive"}, {"measurement": "Activity", "setting": "Staphylococcus aureus [12]", "value": "Active"}, {"measurement": "Activity", "setting": "Staphylococcus aureus [13]", "value": "inactive"}]}, {"smiles": "CO/N=C(\\C(=O)N[C@@H]1C(=O)N2C(C(=O)O)=C(COC(N)=O)CS[C@H]12)c1ccco1", "note": "[CEFUROXIME]", "values": [{"measurement": "Activity", "setting": "Staphylococcus aureus [1]", "value": "inactive"}, {"measurement": "Activity", "setting": "Staphylococcus aureus [2]", "value": "inactive"}, {"measurement": "Activity", "setting": "Staphylococcus aureus [3]", "value": "inactive"}, {"measurement": "Activity", "setting": "Staphylococcus aureus [4]", "value": "inactive"}, {"measurement": "Activity", "setting": "Staphylococcus aureus [14]", "value": "Active"}, {"measurement": "MIC", "setting": "Staphylococcus aureus [6]", "value": 2, "unit": "mg/L"}, {"measurement": "FC", "setting": "Staphylococcus aureus [15]", "value": 2}, {"measurement": "Activity", "setting": "Serum [16]", "value": 30, "unit": "%"}, {"measurement": "FC", "setting": "Staphylococcus aureus [17]", "value": 2}, {"measurement": "Activity", "setting": "Staphylococcus aureus [18]", "value": "inactive"}, {"measurement": "FC", "setting": "Staphylococcus aureus [19]", "value": 2}, {"measurement": "Cmax", "setting": "[20]", "value": 26, "unit": "µg/mL"}, {"measurement": "FC", "setting": "Staphylococcus aureus [21]", "value": ">2"}, {"measurement": "half-life", "setting": "[22]", "value": 1.5, "unit": "h"}, {"measurement": "Activity", "setting": "Staphylococcus aureus [23]", "value": "Active"}, {"measurement": "Activity", "setting": "Staphylococcus aureus [13]", "value": "inactive"}]}]}
